In one data set the test system is HEPG-2. Particulars: antiproliferative activity ref 29; cited from earlier work.
In a further data set the test system is MCF-7. Particulars: antiproliferative activity ref 29; cited from earlier work.
Data set [1] relates to MCF-7 cells. Conditions: read-out: IC50 (MCF-7 cells); cytotoxic action ref 32; cited from earlier work.
For data set [2], the system named is MCF-7 cells. Description: MTT cytotoxicity assay, MCF-7 cells. Type of data set: cell-based. Conditions: for IC50: Homo sapiens; for cytotoxicity in words: against MCF-7 and HepG2 cells. The method, boiled down:
(§1)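 Cells grown in medium with 10% FBS and 1% penicillin-streptomycin under CO2 at 37 °C and seeded at 5 × 10^4 per well. They were exposed to the test compound at 0.01, 0.1, 1, 10 and 100 μM, and viability was read by MTT absorbance as percent of control. IC50 came from dose-response curves, averaged over three independent trials.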
Background: Formazan colour is commonly taken as a measure of viable cells.

The subject of data set [3] is HepG2 cells. Description: MTT cytotoxicity assay, HepG2 cells. Conditions: Homo sapiens, HepG2, read-out: IC50 (HepG2). It is filed as cell-based. The method, boiled down:
as §1

The test system of data set [4] is normal cell lines MCF-10A and THLE2. Description: MTT assay on normal breast. Type of data set: cell-based. The method, boiled down: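 Normal breast MCF-10A and normal liver THLE2 cells, cultured with 10% FBS and 1% penicillin-streptomycin under CO2 at 37 °C. They were seeded at 5 × 10^4 per well and treated with the test compound at 0.01–100 μM. MTT absorbance gave percent viability versus untreated control.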

The target in a further data set is EGFR (Homo sapiens, UniProt P00533). Description: EGFR enzyme inhibition. It is filed as biochemical.
The next data set has as its target PARP-1 (Homo sapiens, UniProt P09874). Description: PARP-1 enzyme inhibition. Type of data set: biochemical.
Data set [5] deals with solid Ehrlich carcinoma cells. Description: In vivo solid Ehrlich carcinoma.
Data set [6] has as its system MCF-7 cells. Description: Annexin V/PI apoptosis-necrosis assessment, MCF-7. It is filed as cell-based. Conditions: MCF-7, IC50 dose, 48 h.
In data set [7] the test system is HepG2 cells. Description: Annexin V/PI apoptosis-necrosis assessment, HepG2. Particulars: HepG2, IC50 dose, 48 h. Type of data set: cell-based.
The test system of data set [8] is MCF-7 cells. Description: Cell cycle analysis. It is filed as cell-based. The method in brief: (§2)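 DNA content of untreated and treated cells was measured by flow cytometry as histograms. The percentage of cells in each cycle phase was compared before and after 48 h exposure.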
The test system of data set [9] is HepG2 cells. Description: Cell cycle analysis. Type of data set: cell-based. The method in brief: as §2
[10] abbreviates: SEC-bearing mice, 5 mg/kg BW IP, seven doses, mean ± SD n = 6.
[11] abbreviates: SEC-bearing mice, 5 mg/kg BW IP, seven doses, mean ± SD n = 6, 5 mg/kg.
[12] abbreviates: SEC-bearing mice, after treatment.

By IC50 is commonly meant the concentration that inhibits the measured activity by half. By inhibition is commonly meant the drop in the measured response relative to a control, in per cent.

SMILES strings stand for the structures. Converted amounts (≈) assume the structure as drawn. “And” between values parts separate entries of the source, which are not always exact repeats. Identical values can stand only once. “Also recorded” adds a separate entry of the source. Like-named read-outs stand apart in the source and are kept apart here.

PARP-1, sequence (P09874 whole entry): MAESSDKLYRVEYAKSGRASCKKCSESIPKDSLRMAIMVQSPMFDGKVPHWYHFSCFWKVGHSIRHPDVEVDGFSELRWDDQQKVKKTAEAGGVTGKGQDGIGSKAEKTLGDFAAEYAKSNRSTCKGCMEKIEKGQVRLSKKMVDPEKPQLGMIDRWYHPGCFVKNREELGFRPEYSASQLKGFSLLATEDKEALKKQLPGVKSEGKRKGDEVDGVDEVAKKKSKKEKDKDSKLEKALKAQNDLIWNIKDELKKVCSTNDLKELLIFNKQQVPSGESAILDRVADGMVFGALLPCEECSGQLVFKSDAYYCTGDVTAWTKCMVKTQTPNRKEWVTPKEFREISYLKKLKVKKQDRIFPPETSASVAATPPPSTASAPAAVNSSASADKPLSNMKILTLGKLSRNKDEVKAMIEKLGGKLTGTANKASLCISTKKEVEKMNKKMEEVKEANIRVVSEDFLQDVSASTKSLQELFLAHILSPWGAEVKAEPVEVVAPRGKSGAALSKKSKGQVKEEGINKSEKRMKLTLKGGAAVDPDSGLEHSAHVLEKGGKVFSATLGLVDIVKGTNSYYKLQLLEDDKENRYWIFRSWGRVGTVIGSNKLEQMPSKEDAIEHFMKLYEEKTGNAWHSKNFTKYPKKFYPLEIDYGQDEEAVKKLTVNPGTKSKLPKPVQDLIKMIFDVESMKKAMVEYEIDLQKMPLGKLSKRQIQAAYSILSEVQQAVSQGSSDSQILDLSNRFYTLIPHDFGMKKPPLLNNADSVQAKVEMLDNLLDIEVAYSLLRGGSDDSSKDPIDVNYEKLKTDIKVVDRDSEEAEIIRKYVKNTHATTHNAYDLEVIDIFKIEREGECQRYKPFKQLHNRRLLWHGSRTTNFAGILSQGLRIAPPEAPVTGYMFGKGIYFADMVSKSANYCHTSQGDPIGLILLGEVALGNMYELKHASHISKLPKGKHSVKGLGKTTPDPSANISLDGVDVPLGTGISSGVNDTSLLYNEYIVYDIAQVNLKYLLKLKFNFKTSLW
EGFR, sequence (P00533 25-1210): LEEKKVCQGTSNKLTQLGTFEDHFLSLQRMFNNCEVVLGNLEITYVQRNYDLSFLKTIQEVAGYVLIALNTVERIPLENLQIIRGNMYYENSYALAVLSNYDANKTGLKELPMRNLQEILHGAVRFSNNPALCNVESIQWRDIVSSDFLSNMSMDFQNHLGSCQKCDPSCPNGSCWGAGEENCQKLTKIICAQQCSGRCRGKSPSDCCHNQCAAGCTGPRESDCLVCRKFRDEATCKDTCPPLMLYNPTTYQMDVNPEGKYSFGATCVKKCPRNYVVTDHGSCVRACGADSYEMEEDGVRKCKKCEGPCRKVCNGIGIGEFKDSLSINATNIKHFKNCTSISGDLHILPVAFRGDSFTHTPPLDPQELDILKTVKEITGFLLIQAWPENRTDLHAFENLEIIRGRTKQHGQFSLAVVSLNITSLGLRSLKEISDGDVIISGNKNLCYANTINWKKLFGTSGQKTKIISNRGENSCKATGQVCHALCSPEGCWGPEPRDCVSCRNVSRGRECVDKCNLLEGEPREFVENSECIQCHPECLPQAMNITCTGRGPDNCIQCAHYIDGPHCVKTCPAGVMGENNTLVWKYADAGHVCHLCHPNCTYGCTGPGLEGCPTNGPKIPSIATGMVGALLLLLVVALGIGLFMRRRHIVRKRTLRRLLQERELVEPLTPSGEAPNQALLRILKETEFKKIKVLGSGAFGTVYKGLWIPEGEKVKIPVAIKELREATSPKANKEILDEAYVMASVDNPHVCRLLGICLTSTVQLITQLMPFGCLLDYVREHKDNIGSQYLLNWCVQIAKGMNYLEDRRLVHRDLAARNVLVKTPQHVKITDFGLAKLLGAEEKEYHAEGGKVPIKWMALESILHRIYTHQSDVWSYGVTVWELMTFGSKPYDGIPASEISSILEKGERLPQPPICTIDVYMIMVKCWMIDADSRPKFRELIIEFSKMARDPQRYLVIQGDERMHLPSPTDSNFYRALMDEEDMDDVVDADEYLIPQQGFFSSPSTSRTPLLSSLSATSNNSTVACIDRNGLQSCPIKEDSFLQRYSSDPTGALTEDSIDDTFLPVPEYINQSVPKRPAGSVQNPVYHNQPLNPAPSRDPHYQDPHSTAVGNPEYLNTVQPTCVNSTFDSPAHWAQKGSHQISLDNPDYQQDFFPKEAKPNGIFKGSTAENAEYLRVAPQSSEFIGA

For the molecule `c1ccc(CSc2nc(-c3cc4ccccc4[nH]3)n[nH]2)cc1` [I, 3-Benzylsulfanyl-5-(1H-indol-2-yl)-2H-1,2,4-triazole], the “IC50 (HEPG-2)” value with HEPG-2 was 3.58 µg/mL (≈ 11.7 µM). The “IC50 (MCF-7)” value in the data set with MCF-7 is 4.53 µg/mL (≈ 14.8 µM).
In the case of `CNC(=O)c1cc(Oc2ccc(NC(=O)Nc3ccc(Cl)c(C(F)(F)F)c3)cc2)ccn1` [Sorafenib], the IC50 in the data set with MCF-7 cells [1] was 2130 nM.
Turning to `OCCSc1nnc(-c2cc3ccccc3[nH]2)n1-c1ccc(Cl)cc1` [12b, 4-(4-Chlorophenyl)-3-(2-hydroxyeth-1-ylsulfanyl)-5-(1H-indol-2-yl)-1,2,4-triazole], the half-inhibitory concentration (IC50) in the data set with MCF-7 cells [2] (MCF7, read-out: IC50 (MCF-7)) is 2670 nM; with HepG2 cells [3], 3210 nM; against EGFR, 78.1 nM; on PARP-1, 2.13 nM. Also, in the data set with MCF-7 cells [2], the cytotoxicity in words result was “potent cytotoxicity”. In addition, in data set [4] (read-out: cell inhibition), the inhibition at 100 µM was 80%.
Regarding `O=C(NNC(=S)Nc1ccccc1)c1cc2ccccc2[nH]1` [2a, 1-(1H-Indol-2-yl-carbonyl)-4-Phenyl-thiosemicarbazide], the IC50 in the data set with HepG2 cells [3] was determined as 12400 nM.
For the molecule `CC(O)CSc1nnc(-c2cc3ccccc3[nH]2)n1-c1ccccc1` (stereo not drawn) [13a, 3-(2-Hydroxyprop-1-ylsulfanyl)-5-(1H-indol-2-yl)-4-phenyl-1,2,4-triazole], the IC50 was 6210 nM in the data set on MCF-7 cells [2] (MCF7, read-out: IC50 (MCF-7)); 6210 to 16300 nM with MCF-7 cells [2] (MCF7, read-out: IC50 range); 8910 nM in the data set with HepG2 cells [3]; 140 nM against EGFR; 21.6 nM against PARP-1. Further, the cytotoxicity in words result in the data set with MCF-7 cells [2] is recorded as “moderate activity”.
As for `S=c1[nH]nc(-c2cc3ccccc3[nH]2)n1-c1ccccc1` [3a, 5-(1H-Indol-2-yl)-4-phenyl-1,2,4-triazole-3(4H)-thione], the IC50 in the data set on HepG2 cells [3] was found to be 7390 nM.
For the molecule `COc1cccc2c1C(=O)c1c(O)c3c(c(O)c1C2=O)C[C@@](O)(C(=O)CO)C[C@@H]3O[C@H]1C[C@H](N)[C@H](O)[C@H](C)O1` [doxorubicin], in the data set with HEPG-2, the “IC50 (HEPG-2)” value is 4.0 µg/mL (≈ 7.36 µM). The “IC50 (MCF-7)” value in the data set with MCF-7 was 4.0 µg/mL (≈ 7.36 µM).
Regarding `OCCSc1nnc(-c2cc3ccccc3[nH]2)n1-c1ccccc1` [12a, 3-(2-Hydroxyeth-1-ylsulfanyl)-5-(1H-indol-2-yl)-4-phenyl-1,2,4-triazole], the IC50 was 12100 nM with MCF-7 cells [2] (MCF7, read-out: IC50 (MCF-7)); 6210 to 16300 nM in the data set on MCF-7 cells [2] (MCF7, read-out: IC50 range); 16300 nM in the data set with HepG2 cells [3]. Moreover, the cytotoxicity in words result with MCF-7 cells [2] is given as “moderate activity”.
For `C#Cc1cccc(Nc2ncnc3cc(OCCOC)c(OCCOC)cc23)c1` [Erlotinib, reference compound], the IC50 in the data set with MCF-7 cells [2] (MCF7, read-out: IC50 (MCF-7)) is 2510 nM; with HepG2 cells [3] it was 2910 nM. The molecule also yielded a total protein in data set [5] (setting [10]) of 6.2 ± 0.47 g/dL. Further, the tumor volume in data set [5] (setting [10]) is listed as 114.6 ± 12.5 mm^3. Besides, the tumor weight in data set [5] (setting [11]) was 69.3 mg and 69.3 ± 2.19 mg.
In the case of `O=c1[nH]cc(F)c(=O)[nH]1` [5-FU, reference compound], in data set [5] (SEC-bearing mice, 5 mg/kg BW IP, seven doses), the “tumor inhibition ratio (TIR%)” value came to 65.7%. In data set [5] (setting [10]), the tumor volume is 114 mm^3.
On to `CC(O)CSc1nnc(-c2cc3ccccc3[nH]2)n1-c1ccc(Cl)cc1` (stereo not drawn) [13b, 4-(4-Chlorophenyl)-3-(2-hydroxyprop-1-ylsulfanyl)-5-(1H-indol-2-yl)-1,2,4-triazole], for which the IC50 with MCF-7 cells [2] (MCF7, read-out: IC50 (MCF-7)) was 1070 nM. In the data set on MCF-7 cells [2], the cytotoxicity in words result is “potent cytotoxicity”. In the data set with HepG2 cells [3], the IC50 was 320 nM. In addition, the “toxicity to healthy cells” value in data set [4] (normal cells) is “no toxicity to healthy cells”. In the data set on MCF-7 cells [6], the early apoptosis worked out at 10.6%; the late apoptosis is 16.9%; the necrosis-mediated cell death amounted to 5.06%; the “necrosis-mediated cell death, fold increase” value is given as 4.18 fold. Moreover, in the data set on MCF-7 cells [6], the “total apoptotic cell death” value was 27.63% and the “total apoptotic cell death, fold vs control” value was found to be 26 fold. Also, in the data set on HepG2 cells [7], the early apoptosis came to 23.61%; the late apoptosis is reported as 9.34%; the necrosis-induced cell death is given as 6.01%; the “necrosis-induced cell death, fold increase” value is on record as 6.1 fold. Also, in the data set on HepG2 cells [7], the “total apoptotic cell death” value was 32.95% and the “total apoptotic cell death, fold increase” value turned out to be 34.68 fold. The “cell cycle arrest phase” value in the data set on MCF-7 cells [8] (MCF-7) is on record as “arrested cell division at the G2/M phase”. The “%DIP G2/M” value in the data set on MCF-7 cells [8] (MCF-7, 1.07 μM, 48 h) worked out at 26.4%. For the same molecule, the “cell cycle arrest phase” value in the data set on HepG2 cells [9] (HepG2) was “arrested cell division at the S phase”. For the same molecule, in the data set on HepG2 cells [9] (HepG2, 0.32 μM, 48 h), the “%DIP S” value was 45.21%. Moreover, on EGFR, the IC50 amounted to 62.4 nM. This molecule also gave a half-maximal inhibitory concentration (IC50) at PARP-1 of 1.24 nM. The “histopathological examination of liver tissues” value in data set [5] (SEC-bearing mice treated) was “improvement in liver tissues and retained them near normal; also recorded: Mild hydropic degeneration of hepatocytes”. The molecule further gave a tumor volume in data set [5] (setting [10]) of 129.6 ± 13.6 mm^3. In [5] (setting [11]), the Hb was determined as 7.29 g/dL; the total protein is 5.6 g/dL and 5.6 ± 0.39 g/dL; the tumor weight is 74.6 mg and 74.6 ± 2.79 mg. The “tumor inhibition ratio (TIR%)” value in data set [5] (SEC-bearing mice, 5 mg/kg BW IP, seven doses, 5 mg/kg) is 66.7% and 66.7 ± 1.06%. Moreover, in [5] (setting [12]), the “ALT” value was found to be 50.6 U/L, the “AST” value is 60.3 U/L and the “WBC” value was 4360 L⁻¹.
Turning to `S=c1[nH]nc(-c2cc3ccccc3[nH]2)n1-c1ccc(Cl)cc1` [3b, 4-(4-Chlorophenyl)-5-(1H-indol-2-yl)-2H-1,2,4-triazole-3(4H)-thione], the IC50 came out at 14200 nM in the data set on MCF-7 cells [2] (MCF7, read-out: IC50 (MCF-7)) and 17200 nM in the data set on HepG2 cells [3].
